In the library only some 4.6% were active in any assay of this set; here they are far more common.
HDAC3 inhib – blocks human histone deacetylase 3; recombinant HDAC3, fluorogenic peptide/trypsin coupled, fluorescence; AID 2718; 320,000 tested, 0.15% active; O15379; inhibition, % at 8.3 µM; in the data active = inhibition above about 26%, passing the limit was not always enough; inconclusive = no clear call, values can overlap the other calls
ALR inh – blocks human ALR sulfhydryl oxidase activity. inhibition, % (concentration not given with the values). P55789. 290,000 tested, 3.8% active. purified ALR, DTT oxidation, H2O2 HRP-luminol luminescence;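 active = mean replicate inhibition above about 79%, with every replicate also reaching it, limit read from the data; inconclusive = only one of the two criteria met; inactive = mean below limit and not every replicate reaching it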
Rtt109 HAT inh – inhibitors of Candida albicans Rtt109/Vps75 histone acetyltransferase; AID 540336; purified Rtt109/Vps75, ThioGlo CoA-SH fluorescence, 4 h; inhibition, % at 34.9 µM; Q5AAJ8; 330,000 tested, 0.16% active;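 active = inhibition of at least 50% in every replicate; inconclusive = best replicate reaches 50% inhibition but some replicates fall short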
PfM18AAP inh-1 – blocks P. falciparum M18 aspartyl aminopeptidase; recombinant PfM18AAP, H-Glu-NHMec fluorogenic cleavage; inhibition, % at 7.35 µM; 290,000 tested, 1.2% active;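 active = inhibition above the campaign mean inhibition over all tested compounds plus 3 SD, cut at about 28% in these data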;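 also: 0% = plate median of test compound wells and 100% = 2 mM ZnCl2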
UCH37 inh – inhibitors of human deubiquitinating enzyme UCH37; Q9Y5K5; purified proteasome/UCH37, Ub-AMC cleavage fluorescence; inhibition, % (test concentration not listed); 330,000 tested, 0.33% active;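 active = mean inhibition over replicate wells above about 20%, limit read from the data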;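 also: 0% = compound-free wells with enzyme and 100% = wells lacking proteasome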
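Reagent: Ub-AMC substrate; assay system: Proteasome-associated human UCH37 deubiquitinase; controls: no-proteasome and no-compound wells; read-out: % inhibition of Ub-AMC cleavage fluorescence; timing: 30 min preincubation with enzyme, 25 min cleavage at room temperature; signal: AMC fluorescence from Ub-AMC cleavage, excitation 355 nm, emission 460 nm; buffer or medium: Tris-HCl pH 7.4 plus ovalbumin, ATP-MgCl2, DTT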
FAS TE block – inhibitors of human fatty acid synthase thioesterase domain | P49327 | recombinant FAS-TE, OMFH fluorogenic substrate, fluorescence endpoint | inhibition, % at 15 µM | 360,000 tested, 0.67% active | AID 602261;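 active = compounds whose normalised, plate-corrected inhibition of enzyme fluorescence in the single-dose primary screen is 50% or more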;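 also: 0% = DMSO with enzyme and 100% = substrate without enzyme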
Target sequence (P49327 whole entry, looked up, the tested form may be a part): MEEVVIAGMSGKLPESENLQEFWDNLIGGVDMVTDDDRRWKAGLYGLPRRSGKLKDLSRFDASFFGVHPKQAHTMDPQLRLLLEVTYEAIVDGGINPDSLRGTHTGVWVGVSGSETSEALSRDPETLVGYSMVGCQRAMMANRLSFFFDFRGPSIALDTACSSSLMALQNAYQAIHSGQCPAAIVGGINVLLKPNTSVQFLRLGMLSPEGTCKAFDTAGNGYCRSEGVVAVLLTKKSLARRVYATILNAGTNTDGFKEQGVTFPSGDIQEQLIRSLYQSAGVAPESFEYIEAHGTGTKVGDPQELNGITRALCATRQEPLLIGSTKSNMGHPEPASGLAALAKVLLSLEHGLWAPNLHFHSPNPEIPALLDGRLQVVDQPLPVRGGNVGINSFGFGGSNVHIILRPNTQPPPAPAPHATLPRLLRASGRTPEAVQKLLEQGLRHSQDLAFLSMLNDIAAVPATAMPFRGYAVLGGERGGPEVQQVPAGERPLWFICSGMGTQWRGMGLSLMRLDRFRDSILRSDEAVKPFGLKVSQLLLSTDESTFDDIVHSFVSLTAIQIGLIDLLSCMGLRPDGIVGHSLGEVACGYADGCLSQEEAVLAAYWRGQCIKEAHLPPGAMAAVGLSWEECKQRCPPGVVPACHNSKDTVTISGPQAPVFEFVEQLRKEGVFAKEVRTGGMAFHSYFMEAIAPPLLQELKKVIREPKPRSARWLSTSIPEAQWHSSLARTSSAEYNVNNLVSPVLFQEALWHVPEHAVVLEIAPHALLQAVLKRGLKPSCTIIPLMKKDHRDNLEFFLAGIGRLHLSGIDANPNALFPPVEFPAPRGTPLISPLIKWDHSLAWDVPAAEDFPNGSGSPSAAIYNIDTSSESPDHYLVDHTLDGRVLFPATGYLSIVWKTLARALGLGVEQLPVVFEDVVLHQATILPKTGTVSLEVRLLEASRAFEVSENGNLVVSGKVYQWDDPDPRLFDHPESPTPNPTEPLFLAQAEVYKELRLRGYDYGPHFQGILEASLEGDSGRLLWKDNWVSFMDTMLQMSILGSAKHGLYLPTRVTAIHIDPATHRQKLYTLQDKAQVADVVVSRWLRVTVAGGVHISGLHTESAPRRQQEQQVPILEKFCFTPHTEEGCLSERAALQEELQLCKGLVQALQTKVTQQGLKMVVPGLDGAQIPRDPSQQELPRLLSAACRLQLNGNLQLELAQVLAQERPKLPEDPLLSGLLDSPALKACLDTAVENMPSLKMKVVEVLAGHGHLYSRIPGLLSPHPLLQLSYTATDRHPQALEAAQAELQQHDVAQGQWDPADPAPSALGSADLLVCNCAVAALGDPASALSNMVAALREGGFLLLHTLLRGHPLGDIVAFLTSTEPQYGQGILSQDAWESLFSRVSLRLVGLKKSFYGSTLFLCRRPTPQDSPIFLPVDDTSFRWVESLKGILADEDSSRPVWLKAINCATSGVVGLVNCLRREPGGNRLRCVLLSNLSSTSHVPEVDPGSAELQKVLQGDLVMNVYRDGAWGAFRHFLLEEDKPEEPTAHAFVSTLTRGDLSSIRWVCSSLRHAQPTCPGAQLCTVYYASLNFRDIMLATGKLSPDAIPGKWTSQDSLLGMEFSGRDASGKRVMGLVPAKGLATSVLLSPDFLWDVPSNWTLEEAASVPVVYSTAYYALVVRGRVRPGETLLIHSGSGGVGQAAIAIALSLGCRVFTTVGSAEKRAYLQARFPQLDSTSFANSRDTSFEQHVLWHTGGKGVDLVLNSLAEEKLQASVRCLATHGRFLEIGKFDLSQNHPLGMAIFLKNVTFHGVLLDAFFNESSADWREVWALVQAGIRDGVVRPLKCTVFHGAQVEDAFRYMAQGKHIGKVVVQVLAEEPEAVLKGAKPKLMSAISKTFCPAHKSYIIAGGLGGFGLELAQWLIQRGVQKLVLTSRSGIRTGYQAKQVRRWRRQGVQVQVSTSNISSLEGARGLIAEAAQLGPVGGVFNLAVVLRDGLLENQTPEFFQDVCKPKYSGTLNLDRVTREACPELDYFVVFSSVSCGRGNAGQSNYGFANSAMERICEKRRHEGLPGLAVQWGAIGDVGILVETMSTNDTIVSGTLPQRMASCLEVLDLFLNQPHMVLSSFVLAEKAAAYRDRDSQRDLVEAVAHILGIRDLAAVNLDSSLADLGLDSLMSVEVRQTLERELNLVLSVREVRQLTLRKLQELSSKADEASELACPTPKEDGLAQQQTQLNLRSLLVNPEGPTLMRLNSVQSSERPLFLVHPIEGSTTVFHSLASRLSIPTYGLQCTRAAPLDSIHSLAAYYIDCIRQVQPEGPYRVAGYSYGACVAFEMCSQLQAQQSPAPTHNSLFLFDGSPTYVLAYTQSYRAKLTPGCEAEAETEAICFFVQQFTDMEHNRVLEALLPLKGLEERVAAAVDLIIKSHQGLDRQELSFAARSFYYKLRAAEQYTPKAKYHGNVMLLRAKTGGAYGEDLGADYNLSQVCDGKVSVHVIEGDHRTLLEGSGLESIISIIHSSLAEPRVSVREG
PfM18AAP inh-2 – PfM18AAP inhibition, confirmation. shares compounds with PfM18AAP inh-1. 2,400 tested, 28% active. inhibition, % at 7.35 µM. recombinant PfM18AAP, H-Glu-NHMec fluorogenic cleavage;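 active = mean inhibition over replicate wells above the hit cutoff set for the earlier primary screen, cut at about 29% in these data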;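 also: 0% = median of test compound wells and 100% = 2 mM ZnCl2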
CTSL1 confirm – Cathepsin L (human) inhibition, confirmation. shares compounds with PfM18AAP inh-1. purified cathepsin L1, Z-Leu-Arg-MCA fluorescence. inhibition, % at 5.96 µM. 2,400 tested, under 10 active;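 active = average inhibition across replicates above the hit cutoff set in the earlier primary screen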;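 also: 0% = median of test compound wells and 100% = Z-Phe-Ala-diazomethylketone 1 µM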
* hit, by the source's call; u = inconclusive; x = no result given.

SMILES | HDAC3 inhib | ALR inh | Rtt109 HAT inh | PfM18AAP inh-1 | UCH37 inh | FAS TE block | PfM18AAP inh-2 | CTSL1 confirm
COCCCNC(=S)NNC(=S)Nc1ccc(OC)cc1 | -3 | 38 | 7 | 49* | 0 | -8 | -2 | -4
CCOC(=O)C1CCN(C(=O)C2CCN(c3nn4c(=O)cc(C)nc4s3)CC2)CC1 | 5 | -4 | -9 | -8 | 2 | -5 | x | x
CCc1nnc(N/N=C/c2cc(Br)c(O)cc2O)n1N | 6 | 83* | 0 | 62* | x | 0 | 54* | 1
Cc1cc(C=NNC(=O)CC(=O)NC2CCCCC2)c(C)n1-c1ccc(Cl)cc1 | x | x | x | x | 6 | x | x | x
CN(C)c1ccc(C(=O)NNC(=O)Nc2ccccc2)cc1 | 2 | 20 | 2 | 55* | 1 | 0 | 31* | -10
CN(C)S(=O)(=O)c1cccc(C(=O)C2=C3SC=C(c4ccccc4)N3CC2)c1 | -2 | -3 | 15 | 34* | 1 | -40 | -13 | -4
Cc1cccc(C(=O)NNC(=O)c2ccco2)c1O | 12 | 31 | -3 | 32* | 1 | 3 | 10 | -1
CN1CCN(S(=O)(=O)c2ccc(F)cc2)CC1 | x | x | x | x | x | -7 | x | x
CNC(=S)NN=Cc1cc(C)n(-c2ccc(Cl)c(Cl)c2)c1C | x | x | x | x | 4 | x | x | x
CC(C)C(c1nnnn1Cc1ccc(F)cc1)N1CCN(c2ccc(O)cc2)CC1 (stereo unspecified) | -1 | 100* | 4 | 32* | 1 | 3 | -11 | 0
S=c1[nH]nc(-c2ccco2)n1-c1cccc2ccccc12 | 12 | 16 | -4 | 10 | 0 | -13 | x | x
CC(Sc1nccn1C)C(=O)Nc1ccccc1 (stereo unspecified) | 1 | -3 | 5 | -3 | 2 | -4 | x | x
C=CCn1cc(C(=O)NCCOC)c(=O)c2cc(S(=O)(=O)N3CCCCCC3)ccc21 | -2 | -2 | -2 | -13 | 1 | -2 | x | x
COC(=O)NN=Cc1cn(CCOc2ccccc2OC)c2ccccc12 | x | x | x | x | 1 | x | x | x
CCN(CC)c1ccc(C=NNC(=O)Nc2ccccc2)cc1 | x | x | x | x | -31 | x | x | x
Cc1onc(-c2c(Cl)cccc2Cl)c1C(=O)Nn1cnnc1 | 2 | -10 | 2 | 45* | 2 | -8 | 37* | 2
O=C1CSC(=S)N1c1ccccc1 | x | x | -5 | x | 1 | -4 | x | x
CCC(C)(C)n1nnnc1CN(Cc1cc2cc(OC)c(OC)cc2[nH]c1=O)C1CCCC1 | -17 | -65 | -60 | 33* | -9 | 3 | 6 | 5
CC(C)Nc1nc(NC(C)C)nc(N(C)N)n1 | 2 | 1 | 9 | 48* | 3 | -1 | 40* | -5
COc1ccc(O)c(C=NNC(=O)CCn2nnc3ccccc32)c1 | x | x | x | x | -22 | x | x | x
COc1ccc(C(=O)Nn2cnnc2)c(OC)c1 | -8 | 2 | 5 | 34* | 5 | -8 | 7 | 1
Cc1c(Cl)cccc1NC(=S)Nn1cnnc1 | -4 | x | 4 | 76* | 3 | -4 | 76* | 2
COc1ccccc1C(=O)NCC(=O)NN=Cc1ccc([N+](=O)[O-])cc1 | x | x | x | x | 2 | x | x | x
COC(=O)CCC(=O)Nc1sc(C)c(C)c1C(N)=O | -3 | 17 | 4 | 43* | -3 | -4 | 18 | 3
Nc1nnc(-c2cc3ccccc3oc2=O)s1 | -8 | x | -6 | 2 | -141 | -6 | x | x
SMILES | HDAC3 inhib | ALR inh | Rtt109 HAT inh | PfM18AAP inh-1 | UCH37 inh | FAS TE block | PfM18AAP inh-2 | CTSL1 confirm
CCOC(=O)C1CCN(C(=O)COC(=O)/C=C/c2ccc([N+](=O)[O-])cc2)CC1 | 7 | -5 | -6 | x | 3 | 7 | x | x
O=[N+]([O-])c1ccc(-c2ccn[nH]2)o1 | 11 | -18 | 1 | 40* | 10 | -7 | -44 | -9
CN(C)c1cccc(C(=O)n2cc(C(=O)c3cc(F)ccc3O)cn2)c1 | 4 | -12 | -6 | 53* | -31 | 14 | -5 | 4
C=CCn1c(-c2sccc2C)n[nH]c1=S | -7 | 95* | -1 | 32* | 2 | -8 | -17 | -2
CCC(=O)Nc1nc2ccc(NC(=O)COc3ccccc3)cc2s1 | -6 | -14 | 6 | 43* | 0 | -1 | -42 | -10
Cc1nn(C)cc1C=NNC(=S)Nc1ccc(Cl)cc1Cl | x | x | x | x | 2 | x | x | x
COc1ccc(C(C)=NNC(=O)c2nnn(-c3nonc3N)c2-c2cccs2)cc1OC | x | x | x | x | -364 | x | x | x
CN1c2ccccc2C(C)(C)[C@]12C=Cc1cc(O)ccc1O2 | 14 | 88* | 4 | 48* | 3 | -3 | -81 | -5
Cc1ccccc1-c1nc(CS(=O)(=O)CC(=O)NC2CCCC2)c(C)o1 | 1 | -11 | 6 | -1 | 1 | 0 | x | x
Nc1nncn1C(=O)CCCOc1ccc(Cl)cc1Cl | 1 | 10 | 0 | 47* | 3 | 2 | 63* | 4
CCOc1ccc(-c2nc(CCl)cs2)cc1 | x | x | 13 | -6 | 1 | 10 | x | x
CN1CCN(N=Cc2ccc(-c3ccc([N+](=O)[O-])cc3)o2)CC1 | x | x | x | x | 12 | x | x | x
O=C(CCC(=O)NN=Cc1ccc(Br)o1)NN=Cc1ccc(Br)o1 | x | x | x | x | 2 | x | x | x
COc1cc2nc(CSc3ncn[nH]3)[nH]c(=O)c2cc1OC | 1 | -9 | 9 | 63* | 2 | -12 | 66* | -4
O=C(c1cnn(C(=O)COc2ccccc2F)c1)c1cc(F)ccc1O | -7 | x | 26 | 43* | x | 3 | -15 | -10
CN(C)c1nc(Oc2ccc(C=NO)cc2)nc(N(C)C)n1 | x | x | x | x | 1 | x | x | x
COc1ccc(C(=O)Nc2ccccc2C(=O)Nc2ccc(C(=O)O)cc2)cc1 | -1 | 28 | 4 | -8 | 0 | -1 | x | x
Cc1cc(C)cc(C(=O)N2CCCCC2)c1 | x | x | -2 | x | 1 | -4 | x | x
C/C(=N\Nc1nc2ccccc2c(=O)n1O)c1ccco1 | -1 | -12 | -1 | 38* | x | -8 | 7 | -2
Oc1ccc(CCNc2c3ccccc3nc3ccccc23)cc1O | 7 | 99* | -8 | 74* | x | -6 | 64* | -2
Cc1cccc(NC(=O)NNC(=O)c2cc3occc3[nH]2)c1C | 3 | -2 | 2 | 46* | 3 | -4 | 23 | -6
O=S(=O)(Cc1ccccc1)Nc1ccccc1 | 1 | -6 | -1 | -1 | -1 | -4 | x | x
COc1ccc(C2Nc3cccc4cccc(c34)N2)cc1 | 0 | -22 | -5 | 4 | -9 | 37 | x | x
c1ccc2c(c1)nc1n2CCS1 | 2 | -2 | -5 | -5 | 4 | 0 | x | x
O=C(O)COc1ccccc1C=NNC(=O)CSc1nc2ccccc2c(=O)n1-c1ccc(Cl)cc1 | x | x | x | x | 2 | x | x | x
O=C(O)c1ccccc1NS(=O)(=O)c1cccc(-n2sc3ccccc3c2=O)c1 | 54* | 98* | 153* | 62* | 3 | -4 | 50* | -4

Screening data as filed in PubChem.
